Test results reported in ChEMBL document CHEMBL3045034, “Diterpenes from Salvia broussonetii transformed roots and their insecticidal activity” (J Agric Food Chem, 2005).
Converted amounts (≈) assume the structure as drawn. The source made the active and inactive calls. No cut-off for these calls is given here.

How the values were obtained:
[1] = Cytotoxicity in mammalian Cricetulus griseus CHO (Chinese hamster ovary) cells measured after 48 hr by MTT assay; conditions: read-out: LD50
[2] = tested on: Leptinotarsa decemlineata; assay: Antifeedant activity against adult Leptinotarsa decemlineata in host plant assessed as feeding inhibition; assay type: functional, organism-based
In short: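 Choice feeding assay with adult beetles. Percent feeding inhibition was calculated. Compounds giving over 50% inhibition went on to a dose-response test, and EC50 (dose for 50% feeding reduction, µg/cm2) was derived by linear regression of % inhibition on log dose.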

[3] = tested on: Leptinotarsa decemlineata; assay: Mortality in adult Leptinotarsa decemlineata in host plant measured after 72 hr; assay type: functional; design: concentration or dose not given beside the values
In short: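 Test compounds in DMSO (10 µg/insect) were injected into the hemolymph of 20 adult beetles. Mortality was recorded for up to 3 days (72 h), analysed with contingency tables and corrected by Abbott's method.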

Spodoptera littoralis [4] = assay: Effect on weight gain in L6 larvae Spodoptera littoralis assessed as biomass compound injected orally relative to control; assay type: functional
Spodoptera littoralis [5] = assay: Effect on ingestion in L6 larvae Spodoptera littoralis assessed as consumption compound injected orally relative to control; assay type: functional
Spodoptera littoralis [6] = assay: Antifeedant activity against L6 larvae Spodoptera littoralis compound injected orally relative to control; assay type: functional, organism-based

Compound | CC50 at 48 h [1] | EC50 [2] | mortality [3] | Activity (Spodoptera littoralis [4]) | Activity (Spodoptera littoralis [5]) | Activity (Spodoptera littoralis [6])
COc1c(C(C)C)cc2c(c1O)[C@@]1(C)CCCC(C)(C)[C@@H]1CC2 | > 100 µg/mL | 10.2 microg/cm2 | 14% | 102% | 91% | inactive
CC(C)c1cc2c(c(O)c1O)[C@@]1(C)CCCC(C)(C)[C@@H]1[C@@H](O)C2=O [6-ALPHA-HYDROXYDEMETHYL-CRYPTOJAPONOL] | > 100 µg/mL | – | – | – | – | inactive
CC(C)c1cc2c(c(O)c1O)[C@@]1(C)CCCC(C)(C)C1=C(O)C2=O [14-DEOXYCOLEON U] | > 100 µg/mL | 1.8 microg/cm2 | 29% | 99% | 107% | inactive
CC(C)c1cc2c(c(O)c1O)C[C@@]13CCCC(C)(C)[C@@H]1C[C@@H]2O3 [BRUSSONOL] | 50.6 µg/mL (≈ 160 µM) | > 100 microg/cm2 | 7% | – | – | –
CC(C)c1cc2c(c(O)c1O)[C@@]1(C)CCCC(C)(C)[C@@H]1CC2=O [DEMETHYLCRYPTOJAPONOL] | 36 µg/mL (≈ 114 µM) | > 100 microg/cm2 | 43% | 105% | 103% | inactive
COc1c(O)c2c(c(O)c1C(C)C)C(=O)C[C@H]1C(C)(C)CCC[C@]21C [INUROYLEANOL] | – | > 100 microg/cm2 | 0% | 106% | 119% | inactive
